About 310 (0.097%) of roughly 320,000 compounds were called active. Many of the other results were omitted from the sample, so actives are more common in it than they were. Unmarked numbers belong to inactive results.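 The calls were made as follows: active = mean replicate activation of at least 60% and every replicate at or above 60%; inconclusive = mean or all-replicate condition met, but not both; inactive = mean below 60% and not all replicates reaching 60%.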

The values that follow come from PubChem BioAssay AID504775 (Broad Institute, 2011).

This experiment in a line: enhancers of HDL lipid transfer via mSR-BI – ldlA[mSR-BI] CHO cells, DiI fluorescence, primary screen (AID 504775).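 Also: 0% = median plate neutral-control signal and 100% = twice that signal.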 The conditions noted are these: DiI-HDL uptake fluorescence, 3 h, at 12.5 µM, hits give high values, 100 = double the neutral-control signal. The essentials: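 Test system: SR-BI-overexpressing, LDLR-lacking CHO cells; Also added: labelled HDL, 10 µg/mL; Measured by: bottom-read cell fluorescence after medium removal, ex 550/em 595 nm; Timing: 3 h uptake period with compound, 37 °C; Buffer or medium: F12, 0.5% BSA, 25 mM HEPES; Doses: single compound concentration, delivered by pin transfer.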
As to `CC(=O)OC1CCC2(C)C(=CCC3C4CC(=O)N(O)C(=O)C4(C)CCC32)C1` (stereo not given), the activation is 19%.
The same measure for `CC(NC(=O)c1ccccc1)C(=O)Nc1ccccc1` (stereo not given): -16.6%; for `C[C@@H]1NS(=O)(=O)c2cc(Cl)ccc2O[C@@H]1c1ccccc1`: -33.6%; for `CCOC(=O)[C@H]1[C@H]2COc3ccc(Cl)cc3[C@@H]2N2C(=O)c3cc(C)ccc3NC(=O)[C@@]12C`: 5.05%.
Regarding `CCOC(=O)c1ccccc1NC(=O)CSc1nc2c(sc(=S)n2CC)c(=O)[nH]1`, the activation is 15.7%.
The same measure for `CCc1c(Nc2ccccc2C)nc(N)[nH]c1=O`: -3.67%; for `COc1cc(NC(=S)NCc2ccc(S(N)(=O)=O)cc2)cc(OC)c1`: 1.73%.
The value for `COc1ccc(NC(=O)/C(N=Nc2cccc(S(=O)(=O)Nc3ccc(SC(F)F)cc3)c2)=C(\C)O)cc1` was 19.4%; that for `O=C1OC(Cc2ccccc2)C(c2ccccc2)C1=O` (stereo not given) was 5.71%.
As for `NC(=O)C1(Nc2ccc([N+](=O)[O-])cc2)CCCC1`, the activation is -13.2%.
The same measure for `O=C(CC1Sc2ccccc2NC1=O)NNc1ccc(Cl)c(Cl)c1` (stereo not given): -45.6%.
The same measure for `COC(=O)C1CC2=C(CC(C)(C)CC2=O)N(c2ccccc2)C1=O` (stereo not given): 15.5%.
The value for `NNc1cccc(C=Cc2ccccc2)cc1=O` was -16.6%.
For `Cc1ccc(OCCNC(=O)c2cccc(S(=O)(=O)N3CCN(Cc4ccccc4)CC3)c2)cc1`, the activation was -20.6%.
The same measure for `CC1CN(Cc2ccco2)C(=S)N(c2ccccc2)C1=O` (stereo not given): 33.1%; for `O=C(COC(=O)c1ccc(O)cc1O)NC(=O)c1ccccc1`: 38.7%; for `COc1ccc(CC(=O)N[C@@H]2c3cc(OC)c(OC)cc3C[C@H]2OCc2ccccc2)cc1`: -26.8%.
The same measure for `CCCCN1CC(COCc2ccccc2)OCCS1(=O)=O` (stereo not given): 17.3%.
The value for `CC1C(C)N(C(=O)CCl)c2ccccc2N1C(=O)CCl` (stereo not given) was 12%; that for `O=[N+]([O-])c1ccc(NS(=O)(=O)c2ccccc2)c(Cl)c1` was 84.4% (active).
Regarding `CCOc1ccc(CCNC(=O)COC(=O)C2CCN(S(=O)(=O)c3ccccc3)CC2)cc1OCC`, the activation is -35%.
As to `COc1cc(C(=O)N2CCN(S(=O)(=O)c3ccc(C(C)C)cc3)CC2)ccc1OCC(=O)N1CCOCC1`, the activation was 10.9%.
The value for `O=C(NC(=O)N1CCOCC1)c1ccccc1` was 67.4% (active); that for `COC(=O)c1ccc(CNC(=O)Cn2cc(C)c(=O)[nH]c2=O)cc1` was -1.85%; that for `O=C1NC(=O)C(CCc2ccccc2)(c2ccccc2)N1` (stereo not given) was 20.8%.
The value for `O=[N+]([O-])c1ccc(N2CCOCC2)cc1` was -9.57%.
The value for `CC(=NNC(=S)N1CCCCCC1)c1ccccn1` was -22.4%; that for `CCCCC(=O)NC(c1ccc(OC)c(OC)c1)c1ccc2cccnc2c1O` (stereo not given) was -3.38%; that for `O=C(CCCCCCCC(=O)N1CCCCC1)N1CCCCC1` was 7.36%.
For the compound `N#CC1=C(N)Oc2cc(N)ccc2C1c1ccccc1` (stereo not given), the activation was 23.9%.
The value for `COc1cc(C(=O)CCc2ccc3c(c2)OCO3)cc(OC)c1OC` was -43.2%; that for `COc1cc(S(=O)(=O)N2CCN(C(=O)C3CC3)CC2)ccc1NC(C)=O` was 60.7% (active).
The value for `Nc1ccc2c(c1)C(O)c1ccc(Cl)cc1-2` (stereo not given) was 14.5%; that for `c1ccc2[nH]c(NCCN3CCOCC3)nc2c1` was 62.8% (active); that for `O=C(NN=CC=Cc1ccccc1)C(O)C(O)C(=O)NN=CC=Cc1ccccc1` (stereo not given) was -3.92%.
The value for `Cc1ccccc1N1CCN(C(=O)c2cccnc2)CC1` was 2.45%.
On to `CC/C(=C(/c1ccccc1)c1ccc(OCC[N+](C)(C)C)cc1)c1ccccc1`, for which the activation was 44.1%.
The same measure for `NS(=O)(=O)c1ccc(CNC(=S)NC(=O)c2ccco2)cc1`: 304% (active); for `O=C1CC(c2ccccc2)C(=O)N2C(=O)CC(c3ccccc3)C(=O)N12` (stereo not given): 16.5%; for `O=C1C(=O)N(c2ccccc2)C(c2ccccc2)C1c1ccccc1` (stereo not given): -3.47%.
The same measure for `C(#CCN1CCOCC1)CCCN1CCOCC1`: 16.4%; for `O=C(NCCc1ccccc1)c1ccc(NC2=NC3CS(=O)(=O)CC3S2)cc1` (stereo not given): 85.7% (active).
Take `C/C(=N\Nc1ccccc1)c1cccs1`: the activation is 13.7%.
The same measure for `O=C(NCCc1ccccc1)c1cccc(NC(=O)c2ccccc2)c1`: -9.83%; for `COc1ccc(/C=C2/CCCc3ccccc3C2=O)cc1`: -12.7%.
For the compound `O=[N+]([O-])c1ccc(N=NNc2ccc([N+](=O)[O-])cc2)cc1`, the activation is 5.77%.
As to `CCN(CC)CCCC(C)n1c2nc(=O)[nH]c(=O)c-2nc2cc(Cl)ccc21` (stereo not given), the activation is -9.91%.
The same measure for `Cc1ccccc1N(C(=O)CNC(=O)c1cccs1)C(C(=O)NC1CCCC1)c1ccncc1` (stereo not given): 4.44%.
Consider `COc1ccc(CCNC(=O)c2ccc(NC(=O)CC3SC(N4CCCCC4)=NC3=O)cc2)cc1OC` (stereo not given), for which the activation is -66.6%.
The value for `O=C(O)c1ccc([N+](=O)[O-])cc1Sc1ccsc1` was -7.71%; that for `COc1ccc(C(C(=O)NC2CCCCC2)N(C(=O)c2snc(C(N)=O)c2N)c2ccccc2OC)cc1` (stereo not given) was 13.6%; that for `COc1cccc(CNC(=O)CN(C)S(=O)(=O)c2ccc3c(c2)c(=O)n(C)c(=O)n3C)c1` was -3.22%.
The value for `CC(C)C(c1nnnn1CCc1ccccc1)N1CCN(C(=O)c2ccco2)CC1` (stereo not given) was 424% (active); that for `CCc1c(Nc2ccccc2Cl)nc(N)[nH]c1=O` was 15.3%.
The same measure for `O=C(Nc1c(Br)cc2c(c1Br)Cc1cc([N+](=O)[O-])ccc1-2)C(Cl)Cl`: -60.9%.
